Data taken from ChEMBL document CHEMBL1268855 (J Nat Prod, 2010).
Calls of active or inactive are those of the source. The calls are words filed in the database; no cut-off is given here.

Key:
Influenza A virus [1] = test: Antiviral activity against influenza A virus A/PR/8/34(H1N1) infected in MDCK cells at 15.92 uM after 24 hrs by immunofluorescence assay; format: functional, organism-based
Summary of the method: (§1)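 MDCK cells on chamber slides infected with A/PR/8/34 at 1000 TCID50/mL for 2 h in infection medium (DMEM, 0.5% BSA, 1.5 µg/mL trypsin). Then cultured with compound in 5% FBS DMEM for 24 h at 37 °C. Cells fixed in 4% paraformaldehyde, permeabilised, stained with anti-M1 monoclonal antibody, FITC anti-mouse IgG secondary and DAPI. Fluorescence-positive cells counted by fluorescence microscopy.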

Influenza A virus [2] = test: Antiviral activity against influenza A virus A/PR/8/34(H1N1) infected in MDCK cells assessed as protection against virus-induced cytopathic effect after 3 to 4 days by neutral red dye assay; format: functional
Summary of the method: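 Near-confluent MDCK monolayers (1 × 10^5 cells/well) inoculated with virus for 1 h, then medium replaced with DMEM containing 10 µg/mL trypsin plus compounds at several concentrations. Incubated 3-4 days at 37 °C, 5% CO2.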

Influenza A virus [3] = test: Antiviral activity against influenza A virus A/PR/8/34(H1N1) infected in MDCK cells at 3.18 uM after 24 hrs by immunofluorescence assay; format: functional, organism-based; summary of the method: as §1
Neuraminidase [4] = molecular target: T1, Neuraminidase (Influenza A virus, UniProt B4URF0); test: Inhibition of Influenza A virus (A/Sw/Kor/CAH1/04 (H1N1) KCTC 11165BP neuraminidase after 30 mins by spectrofluorimetric analysis
T1 sequence (B4URF0 whole entry): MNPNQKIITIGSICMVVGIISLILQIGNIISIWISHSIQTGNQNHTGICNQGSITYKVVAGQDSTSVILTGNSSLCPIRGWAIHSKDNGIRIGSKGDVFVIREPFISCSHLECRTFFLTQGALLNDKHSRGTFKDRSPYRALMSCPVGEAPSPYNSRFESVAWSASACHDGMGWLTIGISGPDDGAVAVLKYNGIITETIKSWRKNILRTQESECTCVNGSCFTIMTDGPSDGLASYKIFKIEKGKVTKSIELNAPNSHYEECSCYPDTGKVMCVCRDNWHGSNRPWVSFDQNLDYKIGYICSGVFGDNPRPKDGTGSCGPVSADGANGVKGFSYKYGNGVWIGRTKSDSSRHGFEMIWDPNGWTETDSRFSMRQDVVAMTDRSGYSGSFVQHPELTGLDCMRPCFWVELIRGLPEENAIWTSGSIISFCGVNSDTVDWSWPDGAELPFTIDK

Neuraminidase [5] = molecular target: T1, Neuraminidase; test: Inhibition of Influenza A virus (A/chicken/Korea/01310/2001 (H9N2)) neuraminidase after 30 mins by spectrofluorimetric analysis
MDCK = test: Cytotoxicity against MDCK cells at 97.56 uM after 48 hrs by neutral red dye assay; format: cell-based, Canis lupus familiaris; conditions: dog

Structure (SMILES) | IC50 (Neuraminidase [4]) | IC50 (Neuraminidase [5]) | further results
COc1c(C)c(O)c(C)c(O)c1C(=O)/C=C/c1ccc(O)cc1 | – | – | Activity (Influenza A virus [1]): Active; CC50 (Influenza A virus [2]): > 120 µM; Activity (Influenza A virus [3]): Active
COc1c(C)c(O)c2c(c1C=O)O[C@H](c1ccccc1)CC2=O | 290 µM | 299 µM | –
COc1c(C)c(O)c(C)c(O)c1C(=O)/C=C/c1ccccc1O | – | – | CC50 (Influenza A virus [2]): > 120 µM
Cc1c(O)c(C)c2c(c1O)C(=O)C[C@@H](c1ccccc1)O2 [DEMETHOXYMATTEUCINOL] | 334 µM | 319 µM | –
COc1c(C)c2c(c(O)c1C=O)C(=O)C[C@@H](c1ccccc1)O2 | 269 µM | 256 µM | –
COc1cc(O)c(C)c(O)c1C(=O)/C=C/c1ccccc1 | – | – | CC50 (Influenza A virus [2]): 135 µM
COc1c(C)c(O)c(C)c2oc(-c3ccccc3)cc(=O)c12 | 414 µM | 363 µM | –
COc1c(C)c(O)c(C)c(O)c1C(=O)/C=C/c1ccccc1 | – | – | CC50 (Influenza A virus [2]): 78.4 µM
COc1c(C)c(O)c(C)c2c1C(=O)C[C@@](O)(c1ccccc1)O2 | 283 µM | 285 µM | –
Cc1c(O)cc(O)c2c1O[C@H](c1ccccc1)CC2=O | > 500 µM | > 500 µM | –
CCOC(=O)C1=C[C@@H](OC(CC)CC)[C@H](NC(C)=O)[C@@H](N)C1 [OSELTAMIVIR] | – | – | Activity (MDCK): 7%
COc1c(C)c(O)c2c(c1C)O[C@H](c1ccccc1)CC2=O | > 500 µM | > 500 µM | –
Cc1c(O)c(C)c2c(c1O)C(=O)[C@H](O)[C@@H](c1ccccc1)O2 | 375 µM | 368 µM | –
COc1cc(O)c(C)c2c1C(=O)C[C@@H](c1ccccc1)O2 | > 500 µM | > 500 µM | –
COc1c(C)c(O)c(C)c2occ(-c3ccccc3)c(=O)c12 | 431 µM | 391 µM | –
